High-throughput results as filed in PubChem.
This is a sample that favours compounds with a hit; in the whole collection about 2.4% have one here.
MIN6 prolif – inducers of beta-cell replication in MIN6 cells; MIN6 cells proliferation, ATPlite luminescence, 48 h; cells starved in 0.2% serum; 100% = growth in 10% serum; proliferation, % at 10 µM; actives 0.29% (n = 330,000);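 active means compounds whose signal lies at least 3.5 SD above the mean of all wells on their plate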;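 further: 0% = DMSO-treated cells in low-serum medium and 100% = 10% serum control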
DAGLB inh – blocks human DAGLB lipase activity; Q8NCG7; HEK293T DAGLB membrane lysate, EnzChek fluorogenic substrate; inhibition, % at 5.17 µM; actives 0.059% (n = 340,000); in the data active means inhibition above about 34%;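 further: 0% = enzyme with vehicle and 100% = wells lacking enzyme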
MT1-MMP act inh – MT1-MMP (human) activation inhibition | HT1080 RFP-PRO-GFP cells, GFP/RFP ratio fluorescence, overnight; percent of plate control window, DMSO zero | GFP/RFP ratio change, % at 20 µM | actives 0.061% (n = 360,000) | AID 651647;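 active means GFP/RFP ratio change of at least 30% with cell ATP level not reduced by more than half and red fluorescence within 50% of control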
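Read-out: GFP/RFP fluorescence ratio; Test system: RFP-PRO-GFP reporter HT1080 cells; Compound dosing: single-point 20 µM compound, 1% DMSO; Times: overnight compound exposure at 37 °C.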
CendR NRP1 mod – NRP-1/CendR interaction modulation | FAM-RPARPAR peptide binding to NRP-1, fluorescence polarization | inhibition, % at 25 µM | actives 0.85% (n = 360,000) | AID 602438;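 active means inhibition or corrected inhibition above about 18%, plus a signal ratio from 0.5 to 1.5, limit read from the data, passing the limit was not always enough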
SENP1 inh – blocks the human SENP1 SUMO protease catalytic domain; Q9P0U3; recombinant SENP1 catalytic domain, CyPet-SUMO1-YPet FRET cleavage; inhibition, % at 10 µM; actives 0.21% (n = 360,000);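 active means inhibition at least 30% at 10 µM, raw YFP signal under a set limit, fluorescence ratio 0.5 to 1.5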;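 further: 0% = enzyme with DMSO and 100% = no enzyme wells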
Target sequence (Q9P0U3 419-644 limits assumed): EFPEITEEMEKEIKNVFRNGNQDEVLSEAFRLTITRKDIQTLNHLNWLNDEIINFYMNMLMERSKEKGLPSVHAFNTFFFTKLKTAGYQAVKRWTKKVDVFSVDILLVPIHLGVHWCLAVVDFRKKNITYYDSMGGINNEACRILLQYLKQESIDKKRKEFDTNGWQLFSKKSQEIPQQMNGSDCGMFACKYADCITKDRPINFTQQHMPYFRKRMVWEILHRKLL
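system = hSENP1 catalytic domain, recombinant | reagent = SFCypet-SUMO1-SFYpet substrate at 25 nM | doses = one dose per compound, 10 µM, 0.5% DMSO | incubation = enzyme reaction for 50 min at room temperature, dark | measured by = FRET, CFP and YFP emission | controls = no-enzyme low, enzyme-DMSO high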
Myeloid diff MLP – myeloid differentiation induction; calls only at 10 µM; actives 1% (n = 360,000); ER-HoxA9 myeloid progenitors, lysozyme-GFP differentiation, flow cytometry;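 active means normalized GFP-positive differentiation at or above the plate's own cutoff, the solvent-only control mean plus 3 SD; inconclusive means no clear call, values can overlap the other calls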;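 further: cells exposed to compound for four days before flow analysis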
Starred values were filed as active, the others as inactive; i = inactive; ? = inconclusive; · = no result given; + = active, no number.

SMILES	MIN6 prolif	DAGLB inh	MT1-MMP act inh	CendR NRP1 mod	SENP1 inh	Myeloid diff MLP
COc1ccccc1O	-3	0	6	2	-5	i
O=C(O)c1cn(Cc2ccccc2)c2ccc(Cl)cc2c1=O	-2	1	1	23*	4	i
COc1cccc(-c2ncc3ccccc3c2COC(=O)c2ccc(C(F)(F)F)cc2)c1	-5	0	0	29*	4	i
CCc1nc2c(OCc3ccc(C(=O)OC)cc3)cccn2c1N(C)C(=O)CC(C)C	·	·	-2	26*	-2	i
CN(C)CCN1C(=O)c2cccc3cc([N+](=O)[O-])cc(c23)C1=O	·	-5	-52	3	60*	·
COc1cccc(NC(=O)C(=O)N2CCOCC2)c1	-3	2	0	6	2	+
COc1ccc(CN2C(=O)CSCC2(C)C(=O)NCc2ccccc2)cc1 (stereo unspecified)	·	·	5	-1	-1	i
COC(=O)Cc1ccc(NC(=S)NCCCO)cc1	-1	-2	4	40*	0	i
CCc1cccc(OCC(O)Cn2c(N3CCCCC3)nc3c2c(=O)[nH]c(=O)n3C)c1 (stereo unspecified)	-1	0	1	12	0	i
O=C(OCC(O)COC(=O)c1cccnc1)c1cccnc1	-3	-2	1	-3	3	+
O=C(O)c1ccc(CNCc2ccc(Cl)cc2)cc1	0	4	-4	5	2	i
Cc1cccc(C(=O)O/N=C2/CC3CCC2(C)C3(C)C)c1 (stereo unspecified)	0	-8	3	-15	2	i
CSCCC(NC(=O)c1ccco1)C(=O)N1CCN(Cc2ccccc2)CC1 (stereo unspecified)	-3	0	0	-2	0	i
Cc1ccc(OCCCCN(C)Cc2ccccc2)c(Br)c1	0	-11	-1	0	1	+
COc1ccc(C)cc1NC(=O)c1cccc(C(=O)Nc2cc(C)ccc2OC)c1	-3	-5	0	33*	1	i
O=c1[nH]c(/C(Cl)=C/c2c(F)cccc2Cl)nc2cc(Cl)ccc12	-4	-3	0	-16	-6	i
Cc1ccc(S(=O)(=O)/N=C(/NC(=S)Nc2ccccc2)c2ccccc2)cc1	-1	-4	-5	2	-4	i
Cc1ccc(NC(=O)COC(=O)c2ccc(=O)n(Cc3ccccc3)n2)cc1F	1	3	1	-13	-3	i
CN(C)S(=O)(=O)N1CCC(Oc2ccc(C(=O)N3CCCCCC3)cc2)CC1	·	-2	-9	-7	2	+
CCOC(=O)C1CCCN(C(=O)c2ccc3c(c2)OCO3)C1 (stereo unspecified)	-1	-2	-1	-4	1	i
O=C(NCc1ccccc1)c1ccccc1C(=O)c1ncc[nH]1	1	0	-2	27*	2	i
C=CCOc1ccc(CNC(C)(C)C)cc1OC	1	2	-2	24*	1	i
COc1cc(CN2CCc3c([nH]c4ccccc34)C2)cc(OC)c1	2	-6	-9	-71	-24	+
COc1ccc(/C=N\NC(=O)c2sccc2C)cc1Cn1nc(C)cc1C	-2	1	14	-5	1	i
CC(=O)Nc1cccc(NC(=O)COc2ccc3c(c2)OCO3)c1	-2	-1	-1	14	-1	i
Clc1ccc(-c2nc3ccccn3c2CN2CCOCC2)cc1	-1	1	-4	-8	2	+
COc1cccc(-c2cnc(C(O)c3ccc(C)c(F)c3)[nH]2)c1 (stereo unspecified)	·	·	-1	9	-1	i
Cc1ccc(C)c(N(CC(=O)N/N=C/c2ccc(-c3ccc([N+](=O)[O-])cc3)o2)S(=O)(=O)c2ccccc2)c1	-1	-1	-6	-101	-29	i
O=C(O)c1cc(Nc2cc(Cl)c3nonc3c2[N+](=O)[O-])ccc1O	-2	15	8	25*	2	i
